High-throughput results: PubChem, several laboratories
In the library only some 4.8% were active in any assay of this set; here they are far more common.
PAFAH2 FP inh = inhibitors of human PAFAH2; Q99487; recombinant PAFAH2, FP-rhodamine activity probe, fluorescence polarization; inhibition, % at 3.39 µM; 0.99% of 340,000 active; AID 492956;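 active = inhibition above the mean over all tested compounds plus 3 SD, cut at about 30% in these data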;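 note: inhibitors block probe labeling of enzyme so polarization drops; 0% = enzyme with DMSO and 100% = wells lacking PAFAH2 protein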
UCH37 inh = blocks the human deubiquitinase UCH37; inhibition, % (test concentration not listed); Q9Y5K5; AID 588478; purified proteasome/UCH37, Ub-AMC cleavage fluorescence; 0.33% of 330,000 active;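 active = mean inhibition over replicate wells above about 20%, limit read from the data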;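 note: 0% = compound-free wells with enzyme and 100% = wells lacking proteasome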
Target sequence (Q9Y5K5 whole entry, looked up): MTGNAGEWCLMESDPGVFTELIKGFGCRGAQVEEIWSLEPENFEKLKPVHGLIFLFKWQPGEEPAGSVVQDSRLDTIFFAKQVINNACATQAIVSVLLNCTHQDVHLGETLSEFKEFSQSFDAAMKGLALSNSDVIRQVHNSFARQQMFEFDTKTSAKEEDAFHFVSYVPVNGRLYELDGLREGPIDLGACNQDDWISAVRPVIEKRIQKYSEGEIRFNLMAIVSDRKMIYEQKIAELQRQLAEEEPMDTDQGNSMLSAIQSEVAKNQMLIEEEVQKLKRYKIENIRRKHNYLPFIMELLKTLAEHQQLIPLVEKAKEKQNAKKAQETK
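Material: Human UCH37 enzyme supplied as purified proteasome complex | Schedule: 30 min preincubation with enzyme, 25 min cleavage at room temperature | Detection: AMC fluorescence 355/460 nm | Measure: % inhibition of Ub-AMC cleavage fluorescence | Controls: Wells without proteasome as full block, compound-free enzyme plus substrate as uninhibited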
PAFAH1B3 inh = blocks human PAF acetylhydrolase 1B catalytic subunit 3; Q15102; recombinant PAFAH1B3, FP-rhodamine probe, fluorescence polarization; inhibition, % at 3.39 µM; 0.28% of 340,000 active; AID 492972;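 active = inhibition above the screen-wide average of all tested compounds plus 3 SD, cut at about 25% in these data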;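 note: 0% = enzyme with DMSO only and 100% = wells lacking PAFAH1B3 protein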
Target sequence (Q15102 whole entry, looked up): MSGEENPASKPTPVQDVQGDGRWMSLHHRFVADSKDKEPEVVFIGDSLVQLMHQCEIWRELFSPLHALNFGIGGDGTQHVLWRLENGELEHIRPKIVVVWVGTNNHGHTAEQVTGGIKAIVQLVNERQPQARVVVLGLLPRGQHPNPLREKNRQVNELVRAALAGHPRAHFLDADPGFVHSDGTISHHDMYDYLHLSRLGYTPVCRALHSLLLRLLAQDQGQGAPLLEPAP
NR3A LBD binder = modulates the human NR3A ligand-binding domain. NR3A LBD differential scanning fluorimetry, Tm shift; 0% = protein alone, 100% = glycine-bound protein. 2.5% of 340,000 active. AID 1259313. Tm shift relative to glycine control, % at 25 µM;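 active = melting temperature shift of at least 10% of the positive control shift, at one fixed dose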
pPAFAH inh = pPAFAH (human) enzyme inhibition; Q13093; recombinant pPAFAH, FP-rhodamine probe fluorescence polarization; inhibition, % at 3.39 µM; 1.5% of 330,000 active; AID 463082;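 active = inhibition above the mean inhibition across the screen plus 3 SD, cut at about 25% in these data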;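 note: inhibitors block binding of the rhodamine activity-based probe so polarization drops; 0% = enzyme with DMSO and 100% = wells lacking pPAFAH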
PAFAH1B2 inh = PAFAH1B2 (human) inhibition. 1.2% of 340,000 active. recombinant PAFAH1B2, FP-rhodamine activity probe, fluorescence polarization. P68402. inhibition, % at 3.39 µM;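 active = inhibition above the mean of all tested compounds plus 3 SD, cut at about 24% in these data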;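 note: 0% = enzyme with DMSO and 100% = wells lacking PAFAH1B2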
* hit, by the source's call; i = inactive; x = no result given.

SMILES | PAFAH2 FP inh | UCH37 inh | PAFAH1B3 inh | NR3A LBD binder | pPAFAH inh | PAFAH1B2 inh
CC(=O)C1CCC2C3CCC4CC(O)CCC4(C)C3CCC12C (stereo not given) | 6 | 5 | 18 | 14* | 7 | -1
CNC(=O)ON=C(C)Cc1nnn(-c2cc(C)on2)n1 | x | 1 | x | x | x | x
Cc1ccc(/C=C2\C(=O)NC(=S)N(c3cccc(F)c3)C2=O)o1 | 14 | 1 | 0 | -2 | 29* | 4
CC[C@H](C)C=C(C)/C=C/C1=CC2=C(Cl)C(=O)[C@@](C)(OC(C)=O)C(=O)C2=CO1 | x | 20 | x | x | x | x
O=c1[nH]c(O)c(N=Nc2cc([N+](=O)[O-])ccc2O)c(=O)[nH]1 | -13 | 23* | 20 | 1 | -14 | 11
CN1CCN(c2ccc(/C=C3\C(=O)NC(=S)N(c4cccc(Br)c4)C3=O)o2)CC1 | -38 | 21* | -40 | 1 | 8 | -25
Cc1onc(-c2c(Cl)cccc2Cl)c1C(N)=NOC(=O)N(C)C | x | 1 | x | x | x | x
CCCNC(=O)c1c(N)n(Cc2ccc3c(c2)OCO3)c2nc3ccccc3nc12 | 0 | -86 | -7 | 21* | -2 | 0
O=C(Nc1cccnc1)c1c(O)c2c(n(Cc3ccccc3)c1=O)CCCC2 | 5 | -2 | 1 | 1 | 0 | -5
ON=C1/C(=C\c2ccccc2)N2CCC1CC2 | x | 3 | x | x | x | x
CN1CCN(c2nc(N)c(Br)c(Cl)n2)CC1 | -1 | 3 | 11 | 14* | 7 | 5
O=C1NC(=O)N(Cc2ccco2)C(=O)/C1=C/C=C/c1ccco1 | 33* | 1 | 4 | 2 | 33* | 5
Cc1ccc(N2C(=O)/C(=C/c3ccc(CN(CCC#N)S(C)(=O)=O)o3)C(=O)NC2=S)cc1C | x | x | x | x | 32* | x
COC(=O)C1=C(c2cc3ccccc3o2)C[C@@H]2CC[C@H]1N2C(=O)N1CCOCC1 | 4 | 27* | 13 | 0 | 4 | -1
OCCNc1c2c(nc3ccccc13)CCCC2 | 0 | 9 | 4 | 12* | -3 | -3
COC(=O)C1=C(c2cccc(OCc3ccccc3)c2)C[C@@H]2CC[C@H]1N2C(=O)NCc1ccc(OC)c(OC)c1 | 0 | -1 | -3 | 2 | 0 | 26*
O=C(Nc1ccc(Cl)c(Cl)c1)c1ccco1 | 4 | -1 | 4 | 5 | 2 | -2
O=P(C(=NO)N1CCCCC1)(N1CCOCC1)N1CCOCC1 | x | 4 | x | x | x | x
CCOC(=O)c1cncn1C(C)c1ccccc1 (stereo not given) | 3 | 2 | 10 | -2 | 2 | 3
COc1cc(/C=C2\C(=O)NC(=O)N(c3ccccc3)C2=O)c([N+](=O)[O-])cc1OC | 7 | 7 | 5 | -5 | x | 3
FC(F)(F)C(=NP(=S)(N1CCOCC1)N1CCOCC1)N1CCOCC1 | x | -2 | x | x | x | x
O=C(CSC1c2ccccc2-c2ccccc21)NN=Cc1ccccc1 | x | 3 | x | x | x | x
CC(C)NC(=O)Cn1cc(C(=O)c2ccccc2F)c2ccccc21 | -9 | 1 | -6 | 3 | 0 | 1
Cc1ccc(OCCn2cccc2/C=C2/C(=O)NC(=O)N(Cc3ccco3)C2=O)cc1 | 15 | 7 | 7 | -10 | 22 | 25*
CCC12CN3CCN(CC(C3)C1=NNC(N)=O)C2 | x | -1 | x | x | x | x
SMILES | PAFAH2 FP inh | UCH37 inh | PAFAH1B3 inh | NR3A LBD binder | pPAFAH inh | PAFAH1B2 inh
COc1cc(/C=C/c2nc3ccccc3c(=O)n2-c2ccc(O)cc2)ccc1O | 3 | -48 | 6 | -3 | 6 | 6
CN1C[C@H](CO)C[C@@H]2c3cccc4[nH]cc(c34)C[C@H]21 | 4 | 4 | 7 | 4 | 0 | 5
CCN1C[C@]2(C)CC[C@H](OC)C34C2[C@H](OC(C)=O)[C@@]2(OCO[C@@]25C[C@H](OC)[C@H]2C[C@]3(O)C5[C@H]2OC)[C@@H]14 | x | 1 | x | x | x | x
CC(=O)NC(Cc1ccc(N(CCCl)CCCl)cc1)C(=O)NC(C(=O)O)C(C)C (stereo not given) | 1 | 0 | -3 | -2 | 0 | 25*
COc1cc(/C=C2\C(=O)NC(=O)N(c3ccccc3)C2=O)cc(OC)c1O | -1 | 2 | 10 | 11* | 3 | 5
COc1ccc(OCc2cc(C(=O)N(C)Cc3cc(C)no3)no2)c(Cl)c1 | 0 | 0 | 8 | 4 | 8 | 11
CC(C)CCNC(=O)c1c(N)n(Cc2ccc3c(c2)OCO3)c2nc3ccccc3nc12 | 2 | -355 | -1 | 32* | 0 | 3
CN1C(=O)/C(=C/c2ccc(N3CCCCCC3)o2)C(=O)NC1=S | -14 | 18 | -24 | 0 | -7 | -23
CC1Oc2cc3c(-c4c(O)cc(O)c5c(O)c6c(cc45)OC(C)C(C)C6=O)c(O)cc(O)c3c(O)c2C(=O)C1C (stereo not given) | 46* | 40* | 60* | 18* | 91* | 52*
Cc1cc(/C=C2\C(=O)NC(=O)N(Cc3ccco3)C2=O)c(C)n1-c1ccc(C(=O)O)cc1 | 4 | 3 | -4 | -1 | 10 | 6
Cc1cc(/C=C2\C(=O)NC(=O)N(c3ccc(F)cc3)C2=O)c(C)n1-c1ccc(C(=O)O)cc1 | 0 | 6 | 6 | -2 | 4 | 1
COC(=O)C1=C(c2ccc3ccccc3c2)C[C@@H]2CC[C@H]1N2C(=O)N1CCOCC1 | 6 | 0 | 2 | 0 | -7 | 4
CCOc1cc(C=C2C(=O)NC(=O)NC2=O)ccc1OS(=O)(=O)c1ccccc1 | 5 | 20* | 3 | -5 | 4 | 21
NS(=O)(=O)c1ccc(N=Cc2c(O)n(C3CCCCC3)c(=O)n(C3CCCCC3)c2=O)cc1 | 3 | -14 | 1 | 14* | 7 | 0
NC(=N[N+](=O)[O-])N1CCN(C(=O)c2ccccc2)CC1 | x | 3 | x | x | x | x
CC12CC[C@H]3[C@@H](CCC4(O)C[C@H](O)CCC34C=NNC(=O)c3ccc(O)cc3)C1(O)CCC2C1=CC(=O)OC1 (stereo not given in full) | x | 0 | x | x | x | x
Cc1cc(C)cc(N2C(=O)NC(=O)/C(=C/c3cccn3-c3ccc(Cl)cc3)C2=O)c1 | 42* | 2 | 4 | 0 | 10 | 48*
Cc1nn2c(c1-c1ccccc1)NC1=C(C(=O)CCC1)C2c1ccccc1 (stereo not given) | -11 | -395 | 14 | 0 | 4 | 4
O=[N+]([O-])C=C1NCCN1Cc1ccc(Cl)nc1 | x | 5 | x | x | x | x
O=P(O)(Oc1ccccc1)OC(c1ccccc1)C(F)(F)F (stereo not given) | 67* | 3 | 0 | -1 | -11 | 52*
COC(=O)C1C2c3ccccc3OC1(C)N=c1sc(=Cc3cnn(C)c3C)c(=O)n12 (stereo not given) | x | 2 | x | x | x | x
NC(=NCCCC(NC(=O)CNC(=O)c1ccccc1)C(=O)O)N[N+](=O)[O-] (stereo not given) | x | 4 | x | x | x | x
O=C(Cn1ncc2c([nH]c3ccccc32)c1=O)NCCCN1CCN(c2ccccc2)CC1 | -5 | 7 | 5 | -2 | 4 | -1
